# The source made the active and inactive calls. The calls are words filed in the database; no cut-off is given here.
# How the values were obtained:
# Mus musculus [1] = experiment: Antiinflammatory activity against carrageenan-induced paw edema in Swiss albino mouse assessed as swelling thickness at 200 mg/kg, po after 270 mins; format: functional
# Procedure, shortened: (§1)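 Oral dosing in 0.5% CMC; vehicle to controls. Then carrageenan (0.5 mg/25 ll, freshly suspended in 154 mM saline) injected into the right hind paw subplantar tissue; saline into the left paw. Right-left footpad thickness difference measured by dial gauge calliper every 90 min over 6 h. Inhibition % is relative to vehicle control. n = 6; mean ± SEM.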
# Mus musculus [2] = experiment: Antiinflammatory activity against carrageenan-induced paw edema in Swiss albino mouse assessed as swelling thickness at 200 mg/kg, po after 360 mins; format: functional; procedure, shortened: as §1
# Mus musculus [3] = experiment: Antiinflammatory activity against carrageenan-induced paw edema in Swiss albino mouse assessed as swelling thickness at 200 mg/kg, po after 90 mins; format: functional; procedure, shortened: as §1
# Mus musculus [4] = experiment: Inhibition of p-benzoquinone-induced writhing in Swiss albino mouse at 25 mg/kg, po relative to control; format: functional
# Procedure, shortened: (§2)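 Mice, n = 6 per group, dosed orally with a suspension in 0.5% sodium CMC. 60 min later, 0.1 ml/10 g of 2.5% […] p-benzoquinone in distilled water given ip. Abdominal writhes counted per animal for 15 min, starting 5 min after injection. Expressed as % change in mean writhing count versus vehicle controls.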
# Mus musculus [5] = experiment: Inhibition of carrageenan-induced paw edema in Swiss albino mouse at 100 mg/kg, po after 360 mins relative to control; format: functional; conditions: 6 h; procedure, shortened: as §1
# Mus musculus [6] = experiment: Inhibition of carrageenan-induced paw edema in Swiss albino mouse at 200 mg/kg, po after 90 mins relative to control; format: functional; conditions: 1.5 h; procedure, shortened: as §1
# Mus musculus [7] = experiment: Inhibition of carrageenan-induced paw edema in Swiss albino mouse at 25 mg/kg, po after 270 mins relative to control; format: functional; conditions: 4.5 h; procedure, shortened: as §1
# Mus musculus [8] = experiment: Antiinflammatory activity against carrageenan-induced paw edema in Swiss albino mouse assessed as swelling thickness at 25 mg/kg, po after 180 mins; format: functional; procedure, shortened: as §1
# Mus musculus [9] = experiment: Inhibition of carrageenan-induced paw edema in Swiss albino mouse at 100 mg/kg, po after 180 mins relative to control; format: functional; conditions: 3 h; procedure, shortened: as §1
# Mus musculus [10] = experiment: Acute toxicity in Swiss albino mouse assessed as lethal effect at 100 mg/kg/day, po after 72 hrs; format: organism-based; set-up: route oral; conditions: in vivo
# Procedure, shortened: (§3)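 Oral single dose suspended in 0.5% carboxymethylcellulose, given after a 24 h fast; food and water returned 1 h after dosing. Vehicle-only controls. Mice observed at 1 h, then once daily for 72 h, for toxic signs and mortality.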
# Mus musculus [11] = experiment: Inhibition of carrageenan-induced paw edema in Swiss albino mouse at 100 mg/kg, po after 90 mins relative to control; format: functional; conditions: 1.5 h; procedure, shortened: as §1
# Mus musculus [12] = experiment: Antiinflammatory activity against carrageenan-induced paw edema in Swiss albino mouse assessed as swelling thickness at 50 mg/kg, po after 360 mins; format: functional; procedure, shortened: as §1
# Mus musculus [13] = experiment: Antiinflammatory activity against carrageenan-induced paw edema in Swiss albino mouse assessed as swelling thickness at 100 mg/kg, po after 180 mins; format: functional; procedure, shortened: as §1
# Mus musculus [14] = experiment: Inhibition of p-benzoquinone-induced writhing in Swiss albino mouse at 200 mg/kg, po relative to control; format: functional; procedure, shortened: as §2
# Mus musculus [15] = experiment: Antiinflammatory activity against carrageenan-induced paw edema in Swiss albino mouse assessed as swelling thickness at 25 mg/kg, po after 90 mins; format: functional; procedure, shortened: as §1
# Mus musculus [16] = experiment: Inhibition of carrageenan-induced paw edema in Swiss albino mouse at 50 mg/kg, po after 360 mins relative to control; format: functional; conditions: 6 h
# Procedure, shortened: (§4)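 Mice, n = 6 per group. Test agent given orally as a suspension in 0.5% sodium CMC in distilled water; controls received vehicle only. Afterwards, 0.5 mg/25 ll carrageenan in saline (154 mM NaCl) injected subplantar into the right hind paw, saline into the left. Right-minus-left footpad thickness measured by dial gauge caliper every 90 min for 6 h. Inhibition is relative to vehicle-control group means.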
# Mus musculus [17] = experiment: Inhibition of carrageenan-induced paw edema in Swiss albino mouse at 25 mg/kg, po after 90 mins relative to control; format: functional; conditions: 1.5 h; procedure, shortened: as §1
# Mus musculus [18] = experiment: Inhibition of carrageenan-induced paw edema in Swiss albino mouse at 50 mg/kg, po after 90 mins relative to control; format: functional; conditions: 1.5 h; procedure, shortened: as §4
# Mus musculus [19] = experiment: Antiinflammatory activity against carrageenan-induced paw edema in Swiss albino mouse assessed as swelling thickness at 200 mg/kg, po after 180 mins; format: functional; procedure, shortened: as §1
# Mus musculus [20] = experiment: Acute toxicity in Swiss albino mouse assessed as lethal effect at 50 mg/kg/day, po after 72 hrs; format: organism-based; set-up: route oral; conditions: in vivo; procedure, shortened: as §3
# Mus musculus [21] = experiment: Gastric-ulcerogenic effect in Swiss albino mouse assessed as lesions at 25 mg/kg, po; format: functional, organism-based; set-up: dose 25 mg/kg
# Procedure, shortened: (§5)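 Mice killed under deep ether anesthesia 3 h after the writhing test; the oral dose in 0.5% CMC was the one used in that test. Stomachs removed, opened along the great curvature and examined under a dissecting microscope for lesions or bleeding. Reported as ratio of ulceration; n = 6.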
# Mus musculus [22] = experiment: Analgesic activity against p-benzoquinone-induced abdominal constriction in Swiss albino mouse assessed as number of writhings at 200 mg/kg, po; format: functional, Abdomen
# Procedure, shortened: (§6)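 Test samples given orally in 0.5% CMC; vehicle to controls. 60 min later, 2.5% (v/v) p-benzoquinone in distilled water, 0.1 ml/10 g, given i.p. Mice housed singly; writhes counted for 15 min starting 5 min after injection. Activity is % change from vehicle controls. n = 6; mean ± SEM.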
# Mus musculus [23] = experiment: Antiinflammatory activity against carrageenan-induced paw edema in Swiss albino mouse assessed as swelling thickness at 100 mg/kg, po after 270 mins; format: functional; procedure, shortened: as §1
# Mus musculus [24] = experiment: Analgesic activity against p-benzoquinone-induced abdominal constriction in Swiss albino mouse assessed as number of writhings at 25 mg/kg, po; format: functional, Abdomen; procedure, shortened: as §6
# Mus musculus [25] = experiment: Inhibition of p-benzoquinone-induced writhing in Swiss albino mouse at 100 mg/kg, po relative to control; format: functional; procedure, shortened: as §2
# Mus musculus [26] = experiment: Analgesic activity against p-benzoquinone-induced abdominal constriction in Swiss albino mouse assessed as number of writhings at 100 mg/kg, po; format: functional, Abdomen; procedure, shortened: as §6
# Mus musculus [27] = experiment: Inhibition of carrageenan-induced paw edema in Swiss albino mouse at 100 mg/kg, po after 270 mins relative to control; format: functional; conditions: 4.5 h; procedure, shortened: as §1
# Mus musculus [28] = experiment: Inhibition of p-benzoquinone-induced writhing in Swiss albino mouse at 50 mg/kg, po relative to control; format: functional; procedure, shortened: as §2
# Mus musculus [29] = experiment: Acute toxicity in Swiss albino mouse assessed as lethal effect at 200 mg/kg/day, po after 72 hrs; format: organism-based; set-up: route oral; conditions: in vivo; procedure, shortened: as §3
# Mus musculus [30] = experiment: Inhibition of carrageenan-induced paw edema in Swiss albino mouse at 50 mg/kg, po after 180 mins relative to control; format: functional; conditions: 3 h; procedure, shortened: as §1
# Mus musculus [31] = experiment: Inhibition of carrageenan-induced paw edema in Swiss albino mouse at 25 mg/kg, po after 180 mins relative to control; format: functional; conditions: 3 h; procedure, shortened: as §1
# Mus musculus [32] = experiment: Analgesic activity against p-benzoquinone-induced abdominal constriction in Swiss albino mouse assessed as number of writhings at 50 mg/kg, po; format: functional, Abdomen; procedure, shortened: as §6
# Mus musculus [33] = experiment: Antiinflammatory activity against carrageenan-induced paw edema in Swiss albino mouse assessed as swelling thickness at 50 mg/kg, po after 180 mins; format: functional; procedure, shortened: as §1
# Mus musculus [34] = experiment: Inhibition of carrageenan-induced paw edema in Swiss albino mouse at 200 mg/kg, po after 360 mins relative to control; format: functional; conditions: 6 h; procedure, shortened: as §1
# Mus musculus [35] = experiment: Antiinflammatory activity against carrageenan-induced paw edema in Swiss albino mouse assessed as swelling thickness at 50 mg/kg, po after 90 mins; format: functional; procedure, shortened: as §1
# Mus musculus [36] = experiment: Inhibition of carrageenan-induced paw edema in Swiss albino mouse at 25 mg/kg, po after 360 mins relative to control; format: functional; conditions: 6 h; procedure, shortened: as §1
# Mus musculus [37] = experiment: Inhibition of carrageenan-induced paw edema in Swiss albino mouse at 50 mg/kg, po after 270 mins relative to control; format: functional; conditions: 4.5 h; procedure, shortened: as §4
# Mus musculus [38] = experiment: Gastric-ulcerogenic effect in Swiss albino mouse assessed as lesions at 50 mg/kg, po; format: functional, organism-based; set-up: dose 50 mg/kg; procedure, shortened: as §5
# Mus musculus [39] = experiment: Antiinflammatory activity against carrageenan-induced paw edema in Swiss albino mouse assessed as swelling thickness at 100 mg/kg, po after 90 mins; format: functional; procedure, shortened: as §1
# Mus musculus [40] = experiment: Acute toxicity in Swiss albino mouse assessed as lethal effect at 25 mg/kg/day, po after 72 hrs; format: organism-based; set-up: route oral; conditions: in vivo; procedure, shortened: as §3
# Mus musculus [41] = experiment: Inhibition of carrageenan-induced paw edema in Swiss albino mouse at 200 mg/kg, po after 180 mins relative to control; format: functional; conditions: 3 h; procedure, shortened: as §1
# Mus musculus [42] = experiment: Antiinflammatory activity against carrageenan-induced paw edema in Swiss albino mouse assessed as swelling thickness at 25 mg/kg, po after 360 mins; format: functional; procedure, shortened: as §1
# Mus musculus [43] = experiment: Antiinflammatory activity against carrageenan-induced paw edema in Swiss albino mouse assessed as swelling thickness at 50 mg/kg, po after 270 mins; format: functional; procedure, shortened: as §1
# Mus musculus [44] = experiment: Inhibition of carrageenan-induced paw edema in Swiss albino mouse at 200 mg/kg, po after 270 mins relative to control; format: functional; conditions: 4.5 h; procedure, shortened: as §1
# Mus musculus [45] = experiment: Antiinflammatory activity against carrageenan-induced paw edema in Swiss albino mouse assessed as swelling thickness at 25 mg/kg, po after 270 mins; format: functional; procedure, shortened: as §1
# Mus musculus [46] = experiment: Antiinflammatory activity against carrageenan-induced paw edema in Swiss albino mouse assessed as swelling thickness at 100 mg/kg, po after 360 mins; format: functional; procedure, shortened: as §1
smiles,measurement,setting,value
CS(=O)(=O)c1nc(-c2ccccc2Cl)n[nH]1,Activity,Mus musculus [1],59.8 10^-2mm
same,Activity,Mus musculus [2],65.1 10^-2mm
same,Activity,Mus musculus [3],49.8 10^-2mm
same,inhibition in vivo at 25 mg/kg,Mus musculus [4],21.9%
same,inhibition in vivo at 100 mg/kg,Mus musculus [5],35.3%
same,inhibition in vivo at 200 mg/kg,Mus musculus [6],6.4%
same,inhibition in vivo at 25 mg/kg,Mus musculus [7],7.1%
same,Activity,Mus musculus [8],56.9 10^-2mm
same,inhibition in vivo at 100 mg/kg,Mus musculus [9],24.3%
same,Activity,Mus musculus [10],Non-toxic
same,inhibition in vivo at 100 mg/kg,Mus musculus [11],21.9%
same,Activity,Mus musculus [12],45.5 10^-2mm
same,Activity,Mus musculus [13],39 10^-2mm
same,inhibition in vivo at 200 mg/kg,Mus musculus [14],11.9%
same,Activity,Mus musculus [15],49.1 10^-2mm
same,inhibition in vivo at 50 mg/kg,Mus musculus [16],36.8%
same,inhibition in vivo at 25 mg/kg,Mus musculus [17],7.7%
same,inhibition in vivo at 50 mg/kg,Mus musculus [18],26.5%
same,Activity,Mus musculus [19],54.6 10^-2mm
same,Activity,Mus musculus [20],Non-toxic
same,Activity,Mus musculus [21],Active
same,Activity,Mus musculus [22],45.3
same,Activity,Mus musculus [23],41.3 10^-2mm
same,Activity,Mus musculus [24],40.1
same,inhibition in vivo at 100 mg/kg,Mus musculus [25],31.9%
same,Activity,Mus musculus [26],32.2
same,inhibition in vivo at 100 mg/kg,Mus musculus [27],29.8%
same,inhibition in vivo at 50 mg/kg,Mus musculus [28],40.9%
same,Activity,Mus musculus [29],Non-toxic
same,inhibition in vivo at 50 mg/kg,Mus musculus [30],30.6%
same,inhibition in vivo at 25 mg/kg,Mus musculus [31],4.2%
same,Activity,Mus musculus [32],30.4
same,Activity,Mus musculus [33],41.2 10^-2mm
same,inhibition in vivo at 200 mg/kg,Mus musculus [34],9.6%
same,Activity,Mus musculus [35],39.1 10^-2mm
same,inhibition in vivo at 25 mg/kg,Mus musculus [36],6.8%
same,inhibition in vivo at 50 mg/kg,Mus musculus [37],33.5%
same,Activity,Mus musculus [38],Active
same,Activity,Mus musculus [39],35 10^-2mm
same,Activity,Mus musculus [40],Non-toxic
same,inhibition in vivo at 200 mg/kg,Mus musculus [41],8.1%
same,Activity,Mus musculus [42],67.1 10^-2mm
same,Activity,Mus musculus [43],43.1 10^-2mm
same,inhibition in vivo at 200 mg/kg,Mus musculus [44],7.7%
same,Activity,Mus musculus [45],60.2 10^-2mm
same,Activity,Mus musculus [46],44.5 10^-2mm
